Results published in ChEMBL document CHEMBL3351225, “Design, synthesis, and structure-activity and structure-pharmacokinetic relationship studies of novel [6,6,5] tricyclic fused oxazolidinones leading to the discovery of a potent, selective, and orally bioavailable FXa inhibitor” (J Med Chem, 2014).

Experiments:
[1] = Elimination half life in Sprague-Dawley rat at 10 mg/kg, po; format: ADME, organism-based; parameters: dose 10 mg/kg, route oral; details: in vivo, read-out: beta t1/2 (converted)
Method in brief: (§1)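 Male Sprague-Dawley rats, 200−220 g, four per group. Vehicle was 5% DMSO + 5% Tween-80 in 90% saline. The reference drug was given in 10% DMSO + 10% Tween-80 + 80% PEG400 (40% solution in saline). Serial retrobulbar vein samples were quantified by LC-MS. Parameters came from noncompartmental analysis of mean plasma concentrations.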

[2] = AUC (0 to infinity) in Sprague-Dawley rat at 10 mg/kg, po; format: ADME, organism-based; parameters: time infinity, dose 10 mg/kg, route oral; details: plasma; method in brief: as §1
Plasma [3] = test: Anticoagulant activity in citrated rabbit plasma assessed as drug concentration required to double plasma clotting time preincubated for 10 mins at 37 degC by coagulometry; format: functional, Oryctolagus cuniculus
Method in brief: (§2)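 Test compound or DMSO added to citrated rabbit plasma (3.8% sodium citrate, 10:90 v/v) and preincubated 10 min at 37 °C. PT and aPTT clotting times measured on a coagulometer with commercial kits. Activity expressed as the concentration needed to double plasma clotting time (CT2, μM).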

[4] = AUC (0 to infinity) in Sprague-Dawley rat at 3 mg/kg, iv; format: ADME, organism-based; parameters: time infinity, dose 3 mg/kg, route intravenous; details: plasma; method in brief: as §1
Coagulation factor VII = biological target: T1, Coagulation factor VII (Homo sapiens, UniProt P08709); test: Inhibition of human factor 7a using S-2366 chromogenic substrate
T1 sequence (P08709 whole entry): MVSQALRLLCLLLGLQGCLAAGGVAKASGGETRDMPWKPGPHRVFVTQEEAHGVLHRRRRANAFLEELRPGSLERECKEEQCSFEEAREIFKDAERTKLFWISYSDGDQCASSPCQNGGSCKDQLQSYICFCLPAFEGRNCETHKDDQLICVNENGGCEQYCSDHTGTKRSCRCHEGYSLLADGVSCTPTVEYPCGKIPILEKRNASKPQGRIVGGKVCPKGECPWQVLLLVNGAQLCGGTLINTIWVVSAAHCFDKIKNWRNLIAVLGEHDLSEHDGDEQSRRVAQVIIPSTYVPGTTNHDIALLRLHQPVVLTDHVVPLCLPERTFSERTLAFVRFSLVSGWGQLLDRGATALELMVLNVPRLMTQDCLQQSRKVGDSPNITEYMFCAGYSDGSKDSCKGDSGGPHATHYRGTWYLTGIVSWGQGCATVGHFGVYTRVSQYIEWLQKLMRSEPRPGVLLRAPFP
Method in brief: (§3)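 Human enzyme and inhibitor were premixed and preincubated, then the chromogenic substrate was added. Substrate levels: 300 μM S-2765 (FXa, trypsin); 200 μM S-2366 (FIIa); 2 mM S-2366 (FVIIa, FXIa). pNA release was monitored continuously at 405 nm for 20 min at 37 °C. IC50 was obtained by nonlinear regression.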

Plasma [5] = test: Anticoagulant activity in citrated rabbit plasma assessed as activated partial thromboplastin time preincubated for 10 mins at 37 degC by coagulometry; format: functional, Oryctolagus cuniculus; method in brief: as §2
[6] = Plasma clearance in Sprague-Dawley rat at 3 mg/kg, iv; format: ADME, organism-based; parameters: dose 3 mg/kg, route intravenous; method in brief: as §1
[7] = Oral bioavailability in Sprague-Dawley rat at 10 mg/kg; format: ADME, organism-based; details: in vivo; method in brief: as §1
Prothrombin = Prothrombin (Homo sapiens, UniProt P00734); test: Inhibition of human factor 2a using L-pyro-Glu-Pro-ArgpNA, S-2366 chromogenic substrate; method in brief: as §3
[8] = Elimination half life in Sprague-Dawley rat at 3 mg/kg, iv; format: ADME, organism-based; parameters: dose 3 mg/kg, route intravenous; details: in vivo, read-out: beta t1/2 (converted); method in brief: as §1
[9] = Cmax in Sprague-Dawley rat at 10 mg/kg, po; format: ADME, organism-based; parameters: dose 10 mg/kg, route oral; details: in vivo; method in brief: as §1
Coagulation factor XI = Coagulation factor XI (Homo sapiens, UniProt P03951); test: Inhibition of human factor 11a using S-2366 chromogenic substrate; method in brief: as §3
Coagulation factor XI, sequence (P03951 19-387 limits assumed): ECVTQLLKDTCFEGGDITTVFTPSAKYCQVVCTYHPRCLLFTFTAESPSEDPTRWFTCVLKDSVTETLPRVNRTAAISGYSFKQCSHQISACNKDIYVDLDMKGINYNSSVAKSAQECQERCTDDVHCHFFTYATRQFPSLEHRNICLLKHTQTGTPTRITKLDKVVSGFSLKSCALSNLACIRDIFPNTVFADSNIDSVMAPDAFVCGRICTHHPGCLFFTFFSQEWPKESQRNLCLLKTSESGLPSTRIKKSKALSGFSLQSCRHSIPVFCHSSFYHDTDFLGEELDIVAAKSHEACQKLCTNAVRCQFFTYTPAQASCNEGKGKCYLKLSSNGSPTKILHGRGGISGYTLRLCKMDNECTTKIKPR
Coagulation factor XI, sequence (P03951 388-625 limits assumed): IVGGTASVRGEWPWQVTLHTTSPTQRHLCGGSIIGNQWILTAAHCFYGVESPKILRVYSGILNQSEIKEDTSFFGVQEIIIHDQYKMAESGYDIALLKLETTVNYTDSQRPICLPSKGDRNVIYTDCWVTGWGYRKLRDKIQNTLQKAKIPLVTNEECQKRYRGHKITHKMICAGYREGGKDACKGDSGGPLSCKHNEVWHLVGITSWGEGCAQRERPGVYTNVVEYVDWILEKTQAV

Coagulation factor X = Coagulation factor X (Homo sapiens, UniProt P00742); test: Inhibition of human factor 10a using N-Z-D-Arg-Gly-Arg-pNA, S-2765 chromogenic substrate
Coagulation factor X, sequence (P00742 41-179 limits assumed): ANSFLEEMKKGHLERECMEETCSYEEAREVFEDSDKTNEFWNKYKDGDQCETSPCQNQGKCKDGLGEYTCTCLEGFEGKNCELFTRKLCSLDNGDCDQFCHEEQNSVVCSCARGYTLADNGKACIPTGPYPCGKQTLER
Coagulation factor X, sequence (P00742 235-488 limits assumed): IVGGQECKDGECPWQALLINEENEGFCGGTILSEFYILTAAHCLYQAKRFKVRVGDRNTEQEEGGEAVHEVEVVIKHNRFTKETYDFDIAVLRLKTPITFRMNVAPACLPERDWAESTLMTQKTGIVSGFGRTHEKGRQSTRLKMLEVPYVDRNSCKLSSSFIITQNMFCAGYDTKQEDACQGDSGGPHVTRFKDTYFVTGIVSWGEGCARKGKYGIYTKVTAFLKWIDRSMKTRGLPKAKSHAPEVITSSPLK

Coagulation factor IX = Coagulation factor IX (Homo sapiens, UniProt P00740); test: Inhibition of human factor 9a using CH3SO2-(D)CHG Gly-Arg-pNA, Biophen-CS51 chromogenic substrate
Coagulation factor IX, sequence (P00740 47-191 limits assumed): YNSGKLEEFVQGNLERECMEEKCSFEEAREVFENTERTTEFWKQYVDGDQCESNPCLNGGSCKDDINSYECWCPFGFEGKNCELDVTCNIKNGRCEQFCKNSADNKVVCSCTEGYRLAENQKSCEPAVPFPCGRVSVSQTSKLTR
Coagulation factor IX, sequence (P00740 227-461 limits assumed): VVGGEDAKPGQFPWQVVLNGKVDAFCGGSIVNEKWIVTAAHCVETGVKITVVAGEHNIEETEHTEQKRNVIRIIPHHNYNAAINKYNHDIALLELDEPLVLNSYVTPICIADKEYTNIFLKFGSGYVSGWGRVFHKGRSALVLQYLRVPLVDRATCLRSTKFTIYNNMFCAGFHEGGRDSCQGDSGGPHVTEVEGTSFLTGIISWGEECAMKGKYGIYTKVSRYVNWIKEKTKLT

[10] = Tmax in Sprague-Dawley rat at 10 mg/kg, po; format: ADME, organism-based; parameters: dose 10 mg/kg, route oral; details: in vivo; method in brief: as §1
Trypsin = Trypsin (Homo sapiens, UniProt P07477+P07478+P35030); test: Inhibition of human trypsin using N-Z-D-Arg-Gly-Arg-pNA, S-2765 chromogenic substrate; format: protein assay; method in brief: as §3
[11] = Volume of distribution at steady state in Sprague-Dawley rat at 3 mg/kg, iv; format: ADME, organism-based; parameters: dose 3 mg/kg, route intravenous; details: in vivo, read-out: Vdss; method in brief: as §1
[12] = Plasma clearance in Sprague-Dawley rat at 4.5 mg/kg, iv; format: ADME, organism-based; parameters: dose 4.5 mg/kg, route intravenous; method in brief: as §1
[13] = AUC (0 to infinity) in Sprague-Dawley rat at 4.5 mg/kg, iv; format: ADME, organism-based; parameters: time infinity, dose 4.5 mg/kg, route intravenous; details: plasma; method in brief: as §1
[14] = AUC (0 to infinity) in Sprague-Dawley rat at 9 mg/kg, po; format: ADME, organism-based; parameters: time infinity, dose 9 mg/kg, route oral; details: plasma; method in brief: as §1
[15] = Oral bioavailability in Sprague-Dawley rat at 9 mg/kg; format: ADME, organism-based; details: in vivo; method in brief: as §1
[16] = Volume of distribution at steady state in Sprague-Dawley rat at 4.5 mg/kg, iv; format: ADME, organism-based; parameters: dose 4.5 mg/kg, route intravenous; details: in vivo, read-out: Vdss; method in brief: as §1
[17] = Tmax in Sprague-Dawley rat at 9 mg/kg, po; format: ADME, organism-based; parameters: dose 9 mg/kg, route oral; details: in vivo; method in brief: as §1
[18] = Elimination half life in Sprague-Dawley rat at 9 mg/kg, po; format: ADME, organism-based; parameters: dose 9 mg/kg, route oral; details: in vivo, read-out: beta t1/2 (converted); method in brief: as §1
[19] = Cmax in Sprague-Dawley rat at 9 mg/kg, po; format: ADME, organism-based; parameters: dose 9 mg/kg, route oral; details: in vivo; method in brief: as §1
[20] = Elimination half life in Sprague-Dawley rat at 4.5 mg/kg, iv; format: ADME, organism-based; parameters: dose 4.5 mg/kg, route intravenous; details: in vivo, read-out: beta t1/2 (converted); method in brief: as §1

O=C(NC[C@@H]1OC(=O)N2c3ccc(N4CCOCC4=O)cc3SC[C@@H]12)c1ccc(Cl)s1
half-life [1]: 3.15 h | AUC(0-inf) [2]: 1480 ng·h/mL | Activity (Plasma [3]): 0.58 µM | AUC(0-inf) [4]: 5700 ng·h/mL | IC50 (Coagulation factor VII): > 100 µM | 2aPTT (Plasma [5]): 0.33 µM | clearance [6]: 8.82 mL/min/kg | bioavailability [7]: 7.4% | IC50 (Prothrombin): > 100 µM | half-life [8]: 0.89 h | Cmax [9]: 167 ng/mL | IC50 (Coagulation factor XI): > 100 µM | IC50 (Coagulation factor X): 0.00251 µM | IC50 (Coagulation factor IX): > 100 µM | Tmax [10]: 4 h | IC50 (Trypsin): > 100 µM | Vd [11]: 0.574 L/kg

O=C(NC[C@@H]1OC(=O)N2c3ccc(N4CCCCC4=O)cc3OC[C@@H]12)c1ccc(Cl)s1
clearance [12]: 2.28 mL/min/kg | Activity (Plasma [3]): 0.42 µM | 2aPTT (Plasma [5]): 1.63 µM | AUC(0-inf) [13]: 33600 ng·h/mL | AUC(0-inf) [14]: 28500 ng·h/mL | bioavailability [15]: 42%

CS(=O)(=O)c1ccccc1-c1ccc2c(c1)OC[C@H]1[C@H](CNC(=O)c3ccc(Cl)s3)OC(=O)N21
clearance [12]: 1.72 mL/min/kg | Activity (Plasma [3]): 5.88 µM | Vd [16]: 0.169 L/kg | Tmax [17]: 1 h | 2aPTT (Plasma [5]): 4.65 µM | AUC(0-inf) [13]: 43900 ng·h/mL | half-life [18]: 1.43 h | IC50 (Coagulation factor X): 0.0376 µM | Cmax [19]: 6760 ng/mL | AUC(0-inf) [14]: 24500 ng·h/mL | half-life [20]: 0.88 h | bioavailability [15]: 27.3%
